The record followed here is ChEMBL document CHEMBL4371088, “Analysis of chain length, substitution patterns, and unsaturation of AM-404 derivatives as 20S proteasome stimulators” (Bioorg Med Chem Lett, 2019).

The structures appear in SMILES notation. pEC50: −log10 of the molar value.

The nature of data set [1]: Solubility of the compound in DMSO. It counts as physicochemical.
In a further data set the target is 20S proteasome. The experiment in a line: Stimulation of human 20S proteasome using 11 amino acid FRET peptide as substrate measured every 2 mins over 1 hr by FRET assay. It is filed as protein-complex assay. In a few lines: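 Purified human 20S core particle is incubated with an 11-residue reporter peptide carrying a FRET pair, with or without stimulator. The peptide hydrolysis rate is calculated and expressed as percent increase over the basal (unstimulated) rate. EC50 comes from concentration-response curves.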

Data set [2] addresses 20S proteasome (Homo sapiens) (UniProt P49721+P20618+P28074+P28062+P28065+P28072+P25786+P25787+P25788+P25789+P28066+P60900+O14818+Q8TAA3+P40306+A5LHX3+P49720+P28070+Q99436). The experiment in a line: Stimulation of human 20S proteasome at EC50 using 11 amino acid FRET peptide as substrate measured every 2 mins over 1 hr by FRET assay relative to control. It is filed as protein-complex assay. In a few lines: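 Purified human 20S core particle incubated with an 11-residue reporter peptide carrying a FRET pair. Hydrolysis rate of the peptide is calculated with and without stimulator and expressed as percent increase over basal hydrolysis.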

The test system of data set [3] is HEK-293T. The experiment in a line: Cytotoxicity against HEK293T cells up to 50 uM after 16 hrs by Celltiter-Glo luminescence assay. It is filed as cell-based. The note with it: human. In a few lines:
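HEK-293T cells exposed for 16 hrs to varying concentrations of stimulator before toxicity was assessed.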

For data set [4], the system named is HEK-293T. The experiment in a line: Cytotoxicity against HEK293T cells at 25 to 50 uM after 24 hrs by LDH assay. The conditions noted are these: human.

For the compound `CCCCCCCC/C=C\CCCCC/C=C/C(=O)O`, the solubility entry in data set [1] is recorded as “Insoluble”.
Consider `CCCCCC/C=C\CCCCC/C=C/C(=O)O`, for which, in data set [1], the solubility entry is “Insoluble”.
The compound `CCCCCCCC/C=C\CCCCCCCC(=O)Nc1ccc(O)cc1` had a pEC50 on 20S proteasome of 4.46. The Activity in data set [2] was 400%; in the data set with HEK-293T [3] it was “Non-Toxic”; with HEK-293T [4], “Non-Toxic”.
As to `CCCCCCCC/C=C\CCCCC/C=C/C(=O)Nc1ccc(O)cc1`, the pEC50 on 20S proteasome is 4.62. Further, the Activity in data set [2] was 500%; with HEK-293T [3] it was “Non-Toxic”; in the data set on HEK-293T [4], “Non-Toxic”.
In the case of `CCCCC/C=C\C/C=C\C/C=C\C/C=C\CCCC(=O)Nc1ccc(O)cc1`, the pEC50 at 20S proteasome was 4.55. Also, the Activity in data set [2] was 1000%; in the data set on HEK-293T [3] it was “Toxic”; in the data set on HEK-293T [4] it was “Non-Toxic”.
